Read-outs that look alike come from different tables or passages of the source.
Assays:
[1] = tested on: RVFV (rRVFVΔNSs::Katushka); assay: microbe, parasite or virus in culture; type: cell-based, Rift Valley fever virus
in vitro [2] = details: human
ZIKV FB-GWUH-2016 strain [3] = assay: Viability and death of ZIKV-infected RPE cells; type: cell-based, Zika virus; details: for SI (minimal selectivity index, CC50/EC50): ZIKV, RPE cells; for EC50: Zika virus, RPE
ZIKV FB-GWUH-2016 strain [4] = assay: ZIKV titer from compound-treated RPE cells, plaque assay on Vero-E6 cells; type: cell-based, Zika virus; details: for antiviral activity in repeat experiments: repeated CTG, CTxG and virus titration; for EC50: Zika virus, read-out: EC50 other
How it was run: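 Medium for ZIKV infection: DMEM-F12 with 2% FBS, 2 mM L-glutamine, 0.25% sodium bicarbonate and 50 U/ml PenStrep, applied after 24 h growth of ~4 × 10^4 RPE cells/well. Test compound added in seven three-fold dilutions from 30 μM; infection at MOI 1. Media harvested at cytopathic effect (typically 24–72 hpi), serially diluted in PBS, plaque-titrated on Vero-E6 (PFU/ml). EC50 from variable-slope non-linear regression or Hill fit.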

in vitro [5] = details: human; remark: listed apart in the source
CHIKV-2SG-NanoLuc [6] = assay: microbe, parasite or virus in culture; type: cell-based, Chikungunya virus; details: for EC50: Chikungunya virus, RPE
CHIKV-2SG-NanoLuc [7] = assay: microbe, parasite or virus in culture; type: cell-based, Chikungunya virus
EV1 [8] = assay: microbe, parasite or virus in culture; type: cell-based, Echovirus 1
EV1 [9] = assay: microbe, parasite or virus in culture; type: cell-based, Echovirus 1; details: for EC50: read-out: EC50 other
HIV-1 = HIV-1 infection of TZM-bl cells, firefly luciferase under HIV-1 LTR promoter; type: cell-based, Human immunodeficiency virus 1
in vitro [10] = details: human; remark: listed apart in the source
[11] = tested on: FLUAV (influenza A/WSN/33(H1N1) virus); assay: microbe, parasite or virus in culture; type: cell-based; details: for EC50: Influenza A virus, H1N1|WSN, RPE
[12] = tested on: FLUAV (influenza A/WSN/33(H1N1) virus); assay: microbe, parasite or virus in culture; type: cell-based
HSV-1 [13] = assay: Viability and death of HSV-1-infected RPE cells; type: cell-based, Herpes simplex virus 1
HSV-1 [14] = assay: HSV-1 titer from compound-treated RPE cells, plaque assay on Vero-E6 cells; type: cell-based, Herpes simplex virus 1; details: HSV-1, RPE cells; repeated CTG, CTxG and virus titration
How it was run: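 RPE cells (~4 × 10^4/well) grown 24 h, then switched to DMEM-F12 with 0.2% BSA, 2 mM L-glutamine, 0.35% NaHCO3 and 1 μg/mL TPCK-trypsin. Three-fold dilutions of test compound (seven concentrations from 30 μM); HSV-1 infection at MOI 1. Supernatants collected at cytopathic effect (typically 24–72 hpi), serially diluted in PBS, plaqued on Vero-E6 under overlay, fixed; titers as PFU/ml.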

[15] = Enterovirus B, RPE, read-out: EC50 CTxG

## Nc1ncn([C@@H]2O[C@H](CO)[C@@H](O)[C@H]2O)c(=O)n1 [Azacitidine]
[1]
  SI (minimal selectivity index, CC50/EC50): >9
  screen hit against RVFV: identified
[1]; Rift Valley fever virus, A549, read-out: EC50 other
  EC50: 11.4 µM
In vitro [2]
  CC50: > 100 µM

## Nc1ncnc2c([C@@H]3N[C@H](CO)[C@@H](O)[C@H]3O)c[nH]c12 [BCX4430]
ZIKV FB-GWUH-2016 strain [3]
  SI (minimal selectivity index, CC50/EC50): >2
ZIKV FB-GWUH-2016 strain [3]; read-out: EC50 CTG
  EC50: 18.5 µM
ZIKV FB-GWUH-2016 strain [3]; read-out: EC50 CTxG
  EC50: 2.96 µM
ZIKV FB-GWUH-2016 strain [4]; ZIKV, RPE cells
  antiviral activity in repeat experiments: confirmed antiviral activity
ZIKV FB-GWUH-2016 strain [4]
  EC50: 13.1 µM
In vitro [5]; CC50 CTG
  CC50: > 30 µM
In vitro [5]; CC50 CTxG
  CC50: > 30 µM

## CCN(CC)CCCC(C)Nc1ccnc2cc(Cl)ccc12 (centres unmarked) [Chloroquine]
ZIKV FB-GWUH-2016 strain [3]
  SI (minimal selectivity index, CC50/EC50): >4
ZIKV FB-GWUH-2016 strain [3]; read-out: EC50 CTG
  EC50: 7.25 µM
ZIKV FB-GWUH-2016 strain [4]; ZIKV, RPE cells
  antiviral activity in repeat experiments: confirmed antiviral activity
CHIKV-2SG-NanoLuc [6]; CHIKV, RPE cells
  SI (minimal selectivity index, CC50/EC50): >2
CHIKV-2SG-NanoLuc [6]; read-out: EC50 CTG
  EC50: 12.8 µM
CHIKV-2SG-NanoLuc [6]; read-out: EC50 CTxG
  EC50: 9.15 µM
CHIKV-2SG-NanoLuc [7]
  antiviral activity in repeat experiments: confirmed antiviral activity
CHIKV-2SG-NanoLuc [7]; Chikungunya virus, RPE, read-out: EC50 other
  EC50: 16.8 µM
In vitro [5]; CC50 CTG
  CC50: > 30 µM
In vitro [5]; CC50 CTxG
  CC50: > 30 µM

## CN[C@H]1C(=O)N[C@@H]2Cc3ccc(cc3)Oc3cc4cc(c3O[C@@H]3O[C@H](C(=O)O)[C@@H](O)[C@H](O)[C@H]3NC(=O)CCCCCCCCC(C)C)Oc3ccc(cc3Cl)[C@@H](O)[C@@H]3NC(=O)[C@H](NC(=O)[C@@H]4NC(=O)[C@@H](NC2=O)c2cc(cc(O)c2Cl)Oc2cc1ccc2O)c1ccc(O)c(c1)-c1c(O[C@H]2O[C@H](CO)[C@@H](O)[C@H](O)[C@@H]2O)cc(O)cc1[C@@H](C(=O)NCCCN(C)C)NC3=O [Dalbavancin]
EV1 [8]; read-out: EC50 CTG
  EC50: 3.23 µM
EV1 [8]; read-out: EC50 CTxG
  EC50: 18.7 µM
EV1 [9]
  antiviral activity in repeat experiments: confirmed antiviral activity
  production of infectious virus particles: lowered production of infectious virus particles
  EC50: 9.72 µM
RPE cells
  CC50: > 30 µM
  cytotoxicity: without detectable cytotoxicity

## CCCCOc1cc(C(=O)NCCN(CC)CC)c2ccccc2n1 [Dibucaine]
EV1 [8]
  SI (minimal selectivity index, CC50/EC50): >15
EV1 [8]; [15]
  EC50: 2.05 µM
EV1 [9]
  antiviral activity in repeat experiments: confirmed antiviral activity
EV1 [9]; Enterovirus B
  EC50: 0.96 µM
In vitro [5]; CC50 CTG
  CC50: > 30 µM
In vitro [5]; CC50 CTxG
  CC50: > 30 µM

## O=C1[C@H](CC[C@H](O)c2ccc(F)cc2)[C@@H](c2ccc(O)cc2)N1c1ccc(F)cc1 [Ezetimibe]
ZIKV FB-GWUH-2016 strain [3]
  SI (minimal selectivity index, CC50/EC50): >333
ZIKV FB-GWUH-2016 strain [3]; read-out: EC50 CTxG
  EC50: 0.09 µM
ZIKV FB-GWUH-2016 strain [4]; ZIKV, RPE cells
  production of infectious virus particles: lowered production of infectious virus particles
  antiviral activity in repeat experiments: confirmed antiviral activity
HIV-1; HIV-1, TZM-bl cells
  SI (minimal selectivity index, CC50/EC50): >2
  primary screen hit against HIV-1: anti-HIV-1 agents
HIV-1; HIV-1, TZM-bl cells, validation experiment
  validation of anti-HIV-1 hit: confirmed
HIV-1; Human immunodeficiency virus 1, TZM-bl, read-out: EC50 other
  EC50: 13.2 µM
[1]
  screen hit against RVFV: identified
RPE cells
  cytotoxicity: without detectable cytotoxicity
In vitro [5]; CC50 CTG
  CC50: > 30 µM
In vitro [5]; CC50 CTxG
  CC50: > 30 µM
In vitro [10]
  CC50: > 30 µM

## CNCCC(Oc1ccc(C(F)(F)F)cc1)c1ccccc1 (centres unmarked) [Fluoxatine]
In vitro [5]; CC50 CTG
  CC50: 4.02 µM
In vitro [5]; CC50 CTxG
  CC50: 7.33 µM

## Nc1ccn([C@@H]2O[C@H](CO)[C@@H](O)C2(F)F)c(=O)n1 [Gemcitabine]
[11]
  SI (minimal selectivity index, CC50/EC50): >29
[11]; read-out: EC50 CTG
  EC50: 0.25 µM
[11]; read-out: EC50 CTxG
  EC50: 1.02 µM
[12]
  antiviral activity in repeat experiments: confirmed antiviral activity
[12]; Influenza A virus, H1N1|WSN, read-out: EC50 other
  EC50: 0.89 µM
EV1 [8]
  SI (minimal selectivity index, CC50/EC50): >4
EV1 [8]; [15]
  EC50: 0.08 µM
EV1 [9]
  antiviral activity in repeat experiments: confirmed antiviral activity
EV1 [9]; Enterovirus B
  EC50: 6.96 µM
ZIKV FB-GWUH-2016 strain [3]
  SI (minimal selectivity index, CC50/EC50): 23
ZIKV FB-GWUH-2016 strain [3]; read-out: EC50 CTG
  EC50: 0.92 µM
ZIKV FB-GWUH-2016 strain [3]; read-out: EC50 CTxG
  EC50: 0.07 µM
ZIKV FB-GWUH-2016 strain [4]; ZIKV, RPE cells
  antiviral activity in repeat experiments: confirmed antiviral activity
HSV-1 [13]; HSV-1, RPE cells
  SI (minimal selectivity index, CC50/EC50): >500
HSV-1 [13]; Human alphaherpesvirus 1, RPE, read-out: EC50 CTG
  EC50: 0.05 µM
HSV-1 [14]
  antiviral activity in repeat experiments: confirmed antiviral activity
RPE cells; human
  CC50: 21.8 µM
In vitro [5]; CC50 CTG
  CC50: > 30 µM
In vitro [5]; CC50 CTxG
  CC50: > 30 µM

## CCN(CCO)CCCC(C)Nc1ccnc2cc(Cl)ccc12 (centres unmarked) [Hydroxychloroquine]
ZIKV FB-GWUH-2016 strain [3]
  SI (minimal selectivity index, CC50/EC50): >1
ZIKV FB-GWUH-2016 strain [3]; read-out: EC50 CTG
  EC50: 23 µM
ZIKV FB-GWUH-2016 strain [3]; read-out: EC50 CTxG
  EC50: 0.06 µM
ZIKV FB-GWUH-2016 strain [4]; ZIKV, RPE cells
  antiviral activity in repeat experiments: confirmed antiviral activity
In vitro [5]; CC50 CTG
  CC50: > 30 µM
In vitro [5]; CC50 CTxG
  CC50: > 30 µM

## Cc1cccc(C)c1OCC(=O)N[C@@H](Cc1ccccc1)[C@@H](O)C[C@H](Cc1ccccc1)NC(=O)[C@H](C(C)C)N1CCCNC1=O [Lopinavir]
ZIKV FB-GWUH-2016 strain [3]
  SI (minimal selectivity index, CC50/EC50): >1
ZIKV FB-GWUH-2016 strain [3]; read-out: EC50 CTG
  EC50: 12 µM
ZIKV FB-GWUH-2016 strain [4]; ZIKV, RPE cells
  antiviral activity in repeat experiments: confirmed antiviral activity
ZIKV FB-GWUH-2016 strain [4]
  EC50: 24.1 µM
In vitro [5]; CC50 CTG
  CC50: > 30 µM
In vitro [5]; CC50 CTxG
  CC50: > 30 µM
